Yeast superoxide – caloric restriction mimetics inhibiting age-related superoxide in yeast; S. cerevisiae aged cells, superoxide DHE fluorescence; hits give low values; 330,000 compounds, 0.18% hits; superoxide response (% of plate mean), % at 10 µM;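 active = superoxide response under a set limit, about three screen SD below normal, cut at about 65% in these data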;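 note: yeast aged for seven days with compound at 30 °C before DHE staining; 100% = average MFI of all compound-treated wells on the plate with controls excluded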
proCasp7 act – activates human procaspase-7, counter-screen for procaspase-3 activators. P55210. recombinant procaspase-7, Ac-DEVD-pNA absorbance 405 nm; D23A/D198A/D206A triple mutant, cannot self-cleave; scale: DMSO 0, 5 µM enzyme 100. 330,000 compounds, 0.093% hits. activation, % at 8.5 µM;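 active = percent activation above the screen-wide mean plus 3 SD, cut at about 25% in these data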
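buffer or medium = Zinc-free HEPES/NaCl buffer, pH 7.4 | material = Procaspase-7 triple mutant (PC-7 D3A) | input = 2 µM procaspase-7 mutant as dispensed | signal = Epi-absorbance of released pNA at 405 nm, two timepoints | timing = 1 h preincubation, 2 h reaction | replicates = singlicate compound testing | evaluation = % activation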
ASAP1 inh – ASAP1 ArfGAP inhibition; Q9ULH1; ASAP1-stimulated ARF1 GTP hydrolysis, GDP FP detection; inhibition, % at 16.5 µM; 360,000 compounds, 0.19% hits; in the data active = inhibition above about 25%;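 note: 0% = vehicle with enzyme and substrate and 100% = no enzyme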
Target sequence (Q9ULH1 325-724 limits assumed): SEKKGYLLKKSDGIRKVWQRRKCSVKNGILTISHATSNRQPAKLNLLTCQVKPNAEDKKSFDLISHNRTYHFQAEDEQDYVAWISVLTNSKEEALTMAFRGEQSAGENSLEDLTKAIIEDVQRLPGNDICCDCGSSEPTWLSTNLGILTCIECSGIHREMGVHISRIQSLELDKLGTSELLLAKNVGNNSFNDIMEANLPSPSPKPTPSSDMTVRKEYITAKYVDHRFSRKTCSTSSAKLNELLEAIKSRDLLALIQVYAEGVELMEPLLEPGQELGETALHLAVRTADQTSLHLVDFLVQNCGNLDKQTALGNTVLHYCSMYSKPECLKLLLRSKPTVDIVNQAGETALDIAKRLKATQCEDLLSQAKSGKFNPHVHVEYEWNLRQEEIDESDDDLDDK
ARFGAP1 inh – rat ARFGAP1 inhibition. inhibition, % at 16.5 µM. Q62848. Arfgap1-stimulated ARF1 GTP hydrolysis, GDP FP detection. 360,000 compounds, 0.26% hits;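 active = inhibition above a per-plate limit, mean inhibition of low control wells plus 3 SD, cut at about 25% in these data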;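 note: 0% = DMSO wells with enzyme and 100% = wells lacking Arfgap1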
Target sequence (Q62848 1-136 limits assumed): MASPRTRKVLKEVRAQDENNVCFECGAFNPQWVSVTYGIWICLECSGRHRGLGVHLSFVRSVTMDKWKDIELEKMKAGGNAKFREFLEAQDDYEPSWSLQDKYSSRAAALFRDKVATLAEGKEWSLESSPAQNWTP
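Replicates: Single well per compound | Assay system: Truncated rat Arfgap1 GAP domain | Control set: No-Arfgap1 wells (100%) versus DMSO full-reaction wells (0%) | Times: Enzyme reaction 120 min at 25 °C after 20 min preincubation | Reagent: Human ARF1(Δ1-17)-GTP substrate | Measured by: Tracer-displacement fluorescence polarization with EDTA stop, 620/688 nm | Measure: Percent inhibition of Arfgap1-stimulated GTP hydrolysis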
proCasp3 act – procaspase-3 (human) activation; P42574; recombinant procaspase-3 D3A, Ac-DEVD-pNA absorbance 405 nm; activation, % at 8.5 µM; 330,000 compounds, 0.11% hits; AID 463141;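 active = activation above the mean of all tested compounds plus 3 SD, cut at about 21% in these data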;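 note: 0% = DMSO alone and 100% = DMSO wells spiked with extra 5 µM PC-3 D3A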
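Assay system: Autoprocessing-dead procaspase-3 D3A mutant enzyme; also added: Ac-DEVD-pNA; doses: one concentration, 8.5 µM nominal, 0.8% DMSO; times: 1 h compound preincubation, 2 h substrate hydrolysis at 25 °C; technique: 405 nm absorbance of p-nitroaniline, reads at 0 and 120 min; measure: % activation between DMSO and enzyme-spiked controls; repeats: single replicate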
LANA-H2A inh – blocks KSHV LANA binding to histone H2A/H2B. Q9QR71. cell-free LANA-H2A/H2B peptide, fluorescence polarization. inhibition, % (test concentration not listed). 320,000 compounds, 0.6% hits. AID 2629; in the data active = inhibition mostly above about 10%, no sharp cut-off; inactive = mostly below about 6.7%
PC3 dual counter – counter-screen for dual procaspase-3/7 activators: human procaspase-3 activation; shares compounds with proCasp7 act; recombinant PC-3 D3A, Ac-DEVD-pNA absorbance 405 nm; aspartates 9, 28, 175 changed to alanine; 100% = enzyme control; activation, % at 8.5 µM; 290 tested, under 10 active;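 active = mean percent activation across triplicates above a set limit taken from the earlier primary procaspase-3 screen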;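 note: 0% = DMSO wells and 100% = DMSO wells with 5 µM added PC-3 D3A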
PC7 dual conf – activates human procaspase-7, confirming dual procaspase activators | AID 493115 | recombinant procaspase-7, Ac-DEVD-pNA absorbance 405 nm; D23A/D198A/D206A mutant that cannot self-cleave | 290 tested, under 10 active | shares compounds with proCasp7 act | activation, % at 8.5 µM;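 active = mean activation above a set limit carried over from the earlier primary screen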;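 note: 0% = DMSO only and 100% = DMSO with added 5 µM PC-7 enzyme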
An asterisk follows results filed as active; . = not tested or not shown. Compounds with a hit are over-represented: about 1.2% of the library has one in this group of screens.

SMILES | Yeast superoxide | proCasp7 act | ASAP1 inh | ARFGAP1 inh | proCasp3 act | LANA-H2A inh | PC3 dual counter | PC7 dual conf
COc1cc(-n2c(N)c(C(=O)NCc3ccco3)c3nc4ccccc4nc32)cc(OC)c1OC | 94.2 | 42.9* | 5.7 | 7.6 | 1.9 | 7.8 | -28.4 | -36.2
Cc1cc(=O)n2[nH]c(C)cc2n1 | 111.4 | 4.2 | 2.3 | 8.5 | -11.7 | -1.8 | . | .
CC(=O)Nc1ccc(C2=NN(c3ccccc3)C(c3cccs3)C2)cc1 (stereo not drawn) | 99.8 | 126.2* | 10.6 | -12.6 | 157.4* | -9.7 | -30.7 | -34.9
COC(=O)c1cc(S(=O)(=O)NCC2CCN(Cc3cccc(F)c3)CC2)cn1C | 95.8 | 7.0 | 2.3 | -3.0 | 0.5 | -1.7 | . | .
O=C1CCCC2=C1[C@@]1(O[C@H]3C=CC=CN23)C(=O)N(c2ccccc2)c2ccccc21 | . | . | -7.7 | 5.6 | . | . | . | .
O=C(C(=O)N1CCN(S(=O)(=O)c2ccc(Cl)cc2)CC1)c1cccc(C(F)(F)F)c1 | . | . | 4.5 | 0.8 | . | . | . | .
COC(=O)[C@]12C[C@H](CC(=O)N3CCN(C(=O)c4ccco4)CC3)C(=O)N(Cc3ccccc3)C1=C[C@H](C1CCCC1)O[C@@H]2C | . | . | -5.6 | -7.3 | . | . | . | .
COc1ccc(CCNC(=O)C2CCC(=O)N2Cc2ccccc2Cl)cc1OC (stereo not drawn) | 104.6 | -9.3 | 9.5 | 0.7 | -6.3 | 0.1 | . | .
O=C(NC(=S)Nc1cccnc1)c1cccc(Cl)c1 | . | . | -0.3 | 6.4 | . | . | . | .
COc1ccccc1N1C(=O)C2C(C(=O)c3ccccc3)=NN(c3ccccc3)C2C1=O (stereo not drawn) | 97.2 | 33.0* | 5.3 | 2.0 | 20.2 | -1.8 | 25.9* | 18.2
Cc1nn(C)c(C(=O)NNC(=S)NCC(C)C)c1Cl | 107.0 | 2.1 | -0.7 | 9.5 | -0.4 | 1.9 | . | .
COc1ccc(-n2c(N)c(C(=O)NCc3ccco3)c3nc4ccccc4nc32)cc1OC | 96.9 | 32.0* | -2.0 | -0.2 | 11.8 | 5.7 | -29.3 | -34.5
O=C(C1=NN(c2ccccc2)C2C(=O)N(c3ccccc3)C(=O)C12)c1ccccc1 (stereo not drawn) | 97.0 | 40.8* | -15.6 | 5.0 | 26.3* | 8.8 | 40.3* | 27.5*
Cc1ccc(NCc2nnc(SCC(=O)Nc3nnc(C)s3)n2C)cc1 | 105.1 | 5.1 | 9.5 | 9.1 | 0.0 | 4.6 | . | .
CCc1ccc(C2=NN(c3ccc(S(N)(=O)=O)cc3)C(c3ccc(F)cc3)C2)cc1 (stereo not drawn) | 126.4 | 26.9* | -5.5 | 6.1 | 59.2* | -2.0 | -30.9 | -36.2
COc1ccc(/C=N/NC(=O)c2sc3nc(C)cc(C)c3c2N)cc1 | 98.0 | 48.8* | -13.6 | 9.1 | 18.9 | 5.5 | -28.4 | -34.9
CCOc1c(C)cnc2c1c(=O)n(Cc1cccc(Cl)c1)c(=O)n2C | 144.1 | 7.3 | -10.6 | -1.0 | 1.3 | -6.1 | . | .
COc1cc(C)nn1-c1ccc(Cl)cc1 | 129.9 | -6.6 | 5.7 | -7.7 | -0.5 | -3.5 | . | .
CN(CC(=O)Nc1ccc(F)cc1)C(=O)COC(=O)c1ccccc1 | 108.4 | 7.7 | 6.0 | -3.8 | -0.2 | 14.0 | . | .
O=C(C1=NN(c2ccccc2)C2C(=O)N(c3ccccc3Cl)C(=O)C12)c1ccccc1 (stereo not drawn) | 86.6 | 47.5* | 11.6 | -2.6 | 30.3* | 4.7 | 45.5* | 34.1*
NS(=O)(=O)c1ccc(N2N=C(c3ccccc3)CC2c2ccccc2Cl)cc1 (stereo not drawn) | 95.5 | 79.5* | -4.5 | -0.9 | 46.8* | . | -28.4 | -35.0
CCCCCC(=O)Nc1sc(C)c(C)c1C#N | 99.8 | -13.1 | 10.6 | -10.1 | 4.0 | 0.0 | . | .
Cc1nn(Cc2ccc(Cl)cc2)c(C)c1NC(=O)c1cc(-c2ccco2)on1 | 109.7 | 1.6 | 3.7 | 4.8 | 6.2 | -1.2 | . | .
C[C@H](CO)N1C[C@H](C)[C@@H](CN(C)C(=O)Nc2ccccc2)Oc2ccc(NC(=O)CCC(F)(F)F)cc2C1=O | 89.5 | 0.9 | 9.0 | -10.9 | -5.7 | -1.7 | . | .
CC(C)C[C@H]1CNC(=S)N1C[C@H]1CCCN1C[C@H](Cc1ccccc1)N1C[C@H](CC(C)C)N(CCc2ccccc2)C1=S | . | . | 20.8 | -1.5 | . | . | . | .
SMILES | Yeast superoxide | proCasp7 act | ASAP1 inh | ARFGAP1 inh | proCasp3 act | LANA-H2A inh | PC3 dual counter | PC7 dual conf
Cc1c(C(=O)N/N=C/c2ccc(N(C)C)cc2)[nH]c2ccc(Cl)cc12 | 105.7 | 35.5* | -0.8 | -4.9 | 8.2 | -6.5 | -30.5 | -28.1
COc1ccc(-n2c(N)c(C(=O)NCc3ccco3)c3nc4ccccc4nc32)cc1 | 105.2 | 44.2* | 5.6 | 3.6 | -5.1 | 1.0 | -30.4 | -36.8
NS(=O)(=O)c1ccc(N2N=C(c3ccccc3)CC2c2ccccc2)cc1 (stereo not drawn) | 95.7 | 63.5* | -0.4 | 2.4 | 37.5* | 2.5 | -28.1 | -35.2
COc1cccc(-c2nn3c(-c4ccccn4)nnc3s2)c1 | 101.5 | 8.6 | 5.3 | -2.8 | -0.4 | -2.9 | . | .
Cc1ccc(-c2cc(-c3ccc(F)cc3)nc(N)c2C#N)o1 | 87.4 | 49.6* | -12.6 | 2.1 | 41.9* | 7.4 | -29.4 | -33.9
Cc1ccc2nc3c(cc2c1)c(NC(=O)c1ccco1)nn3CC(C)C | 89.6 | 63.9* | -0.6 | 4.9 | 52.2* | 2.3 | -29.0 | -34.2
Nc1ccc(-n2c(N)c(C(=O)NCc3ccc4c(c3)OCO4)c3nc4ccccc4nc32)cc1 | 95.5 | 44.3* | 2.0 | 1.8 | -4.6 | -6.6 | -29.1 | -31.2
COc1ccc(-c2cc(C(F)(F)F)n3nc(C(=O)NCc4ccco4)cc3n2)cc1 | 100.1 | 41.7* | 12.2 | 0.4 | 59.8* | 2.6 | -29.9 | -36.7
COC(=O)C1=NN(c2ccc(Cl)cc2)C2C(=O)N(c3ccccc3OC)C(=O)C12 (stereo not drawn) | 107.5 | 30.2* | -3.5 | -3.9 | 15.0 | 1.7 | 9.7 | 6.6
N#Cc1cc2cc3c(cc2nc1N1CCCCC1)OCCO3 | 100.0 | 37.9* | 7.1 | 11.3 | 19.1 | 0.6 | -27.7 | -35.8
COc1ccc(N2C(=O)C(CC(N)=O)N(NC(=O)CCc3ccccc3)C2=O)cc1 (stereo not drawn) | 108.5 | -5.3 | 4.9 | 12.2 | 0.2 | -2.6 | . | .
